Molecules are shown by their SMILES.

The data set is described as follows: Toxicity liver stage against HepG2, at 10uM. The data set is classed as cell-based. Also on record: test concentration 10 uM, cell line HepG2-A16-CD81EGFP. Conditions: human, HepG2-A16-CD81EGFP cells; read-out: INHIBITION
In a few lines: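 Uninfected HepG2-A16-CD81EGFP cells, 3 × 10^3 per well, 1536-well, plated on prespotted compound at 10 μM final, parasite-free screening media added to match infected plates; puromycin 10 μM positive, DMSO 0.5% negative; run in parallel with 48 h PbLuc assay at 37 °C, 5% CO2; viability by CellTiter-Glo luminescence, normalized to controls.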
As to `Cc1nc(C2CCNC2)nc2c1CCC(=O)N2C` (stereo not given), the cytotoxicity at 10 µM is 3.77%.
To `Cn1ccnc1CN1CCC2(CC1)CCN(c1ccccc1)C2=O` belongs -9.06%; to `Cc1cccc(CN2C[C@@H]3CN(C(=O)c4cnoc4C)C[C@@H]3C2=O)n1`, 5.71%; to `CS(=O)(=O)N1C[C@H]2CNC[C@@]2(C(=O)NCCOc2ccccc2)C1`, 2.1%.
To `Cc1ccc(CN2CCOCC3(CCN(Cc4cccs4)C3)C2)o1` (stereo not given) belongs -5.61%.
The same measure for `COCC(=O)N1CCCC(c2cccc(-n3ccnc3)n2)C1` (stereo not given): -9.69%.
`CC(=O)N1CCC(NC(=O)c2cc(Cl)ccc2-n2cnnn2)CC1`: the cytotoxicity at 10 µM was determined as 8.72%.
On to `CC(C)c1ccc(S(=O)(=O)NC2CCN(CC(F)(F)F)C2)cc1` (stereo not given), for which the cytotoxicity at 10 µM was 9.19%.
As to `CC/N=c1\nc(NCC)nc2n1C(O)(Nc1cc(C)ccc1C)CS2` (stereo not given), the cytotoxicity at 10 µM came to 10.3%.
With `CSc1ccc(CN(C(=O)c2cc(=O)[nH]c(=O)[nH]2)C2CC2)cc1`, the cytotoxicity at 10 µM was -44.8%.
Regarding `COCC(=O)Nc1ccnc(OCCN(C)C)c1`, the cytotoxicity at 10 µM was -7.67%.
To `Cc1cc(C)n2cc(CN3CCCC3Cn3nc(C)nc3C)nc2n1` (stereo not given) belongs 4.91%; to `COc1ccc(NC(=O)NCC(C)N2CCc3ccccc32)cc1` (stereo not given), -2.42%; to `Cc1nc(NCC2CC2)nc2c1COCC21CCN(S(=O)(=O)C2CC2)C1` (stereo not given), -84.8%.
The same measure for `Cc1cc(C(=O)Nc2cccn(Cc3ccccc3)c2=O)no1`: -1.55%.
To `COc1cc(F)c(C(C)NC(=O)c2cccnc2C)cc1OC` (stereo not given) belongs 38%.
As for `Cc1nn(C)c(C)c1C1CCCN1C(=O)c1nccnc1N` (stereo not given), the cytotoxicity at 10 µM was -3.08%.
The same measure for `Cc1nc(CN2C[C@@H]3CN(C(=O)[C@H]4CCCO4)C[C@@H]3C2=O)cs1`: -81.5%; for `CC(CN1CCOC1=O)NC(=O)c1ccccc1Oc1ccccc1` (stereo not given): 1.2%; for `O=C(Nc1ccc(N2CCCC2)nc1)N1CCc2sccc2C1`: -16.6%.
To `CC(C)CCC(=O)N1CCCC1c1nnc2n1CCCCC2` (stereo not given) belongs -8.88%; to `Cc1ccccc1C(=O)N1CCN(c2ccc(-n3cncn3)nn2)CC1`, 50.8%.
To `CS(=O)(=O)N1Cc2nccn2CC(CN2CCCC2=O)C1` (stereo not given) belongs 5.8%; to `Cc1ccc(NS(=O)(=O)c2cnn(Cc3ccccc3)c2)c(C(=O)O)c1`, -2.41%.
On to `c1cnc(N2CC3(CCN(Cc4ccncc4)C3)C2)nc1`, for which the cytotoxicity at 10 µM was -82.8%.
To `Cc1cc(C(=O)N2CCn3cc(CN4CCCC4)nc3C2)no1` belongs -79.3%; to `CS(=O)(=O)N1C[C@H]2CC[C@@H](C1)N(C(=O)CCn1cnc3ccccc31)C2`, 4.11%; to `CNS(=O)(=O)c1cccc(C(C)NCc2ccccc2)c1` (stereo not given), -2.29%.
The same measure for `N#Cc1cccc(C(=O)N2C[C@@H]3CC[C@H]2CN(C(=O)C2CCC2)C3)c1`: -2.5%.
The same measure for `Cc1cc(CN(C)C(=O)c2ccc(F)c(C(F)(F)F)c2)no1`: -10%; for `COc1cccc(CCC(=O)N2CCCCC2Cn2cccn2)c1` (stereo not given): -11.3%.
With `CC(=O)N1CCN(Cc2ccc(C(F)(F)F)c(F)c2)CC(O)C1` (stereo not given), the cytotoxicity at 10 µM is -2.2%.
Regarding `COc1ccccc1C(NC(=O)CN(C)C(C)C)c1noc(C)n1` (stereo not given), the cytotoxicity at 10 µM is -3.21%.
As for `Cc1nc(COc2ccc(CNCCn3cccn3)cc2)cs1`, the cytotoxicity at 10 µM was -8.96%.
To `O=C(CS(=O)(=O)c1cccc[n+]1[O-])NC1CCCc2ccccc21` (stereo not given) belongs -3.46%; to `Cc1c[nH]c(C2COCCN2C(=O)c2ccc(=O)[nH]n2)n1` (stereo not given), -8.77%.
To `Cc1cccc(N2CCN(CCCNC(=O)c3nccn3C)CC2)c1` belongs -0.679%; to `CC(C)c1noc(-c2cccc(OCC(N)=O)c2)n1`, -7.39%; to `CCc1cc(=O)[nH]c(-c2ccc(NC(C)CN3CCOCC3)nc2)n1` (stereo not given), -145%.
`CNC(=O)CCN1CCCC1c1ccccc1Br` (stereo not given): the cytotoxicity at 10 µM was determined as 15.3%.
Turning to `Cc1ccc2nc(C3CCCN(Cc4ccccc4)C3)nc(O)c2c1` (stereo not given), the cytotoxicity at 10 µM came to 6.67%.
With `NC(=O)CCC(=O)N1CCc2[nH]nc(-c3ccc4c(c3)OCO4)c2C1`, the cytotoxicity at 10 µM was -142%.
The same measure for `CSCC[C@H](NC(=O)Cn1ccc2c(Cl)cccc21)C(=O)O`: 4.18%.
As to `COc1cccc(CC2(C(=O)O)CCN(c3nccs3)CC2)c1`, the cytotoxicity at 10 µM is -9.59%.
`COc1ccc(-c2ccc(C(=O)N3CCOCC3CC(N)=O)o2)cc1` (stereo not given): the cytotoxicity at 10 µM worked out at 3.16%.
To `CSc1ncccc1C(=O)N1CCC2(CC1)OCCCC2O` (stereo not given) belongs -7.16%; to `O=C(C1CCCN1S(=O)(=O)C1CCCC1)N1CCSCC1` (stereo not given), 4.71%.
Regarding `Cc1c[nH]c(CN2CC[C@@]3(O)CCN(C(=O)C4CCCC4)C[C@H]3C2)n1`, the cytotoxicity at 10 µM stood at 3.11%.
The same measure for `Cc1cc2nc(C(C)C)cc(NCC(c3ccccn3)N(C)C)n2n1` (stereo not given): -1.63%; for `CN(CC1Cc2ccccc2CN1C)C(=O)CSc1nccn1C` (stereo not given): -10.8%; for `Cc1cc(C2CCCN(CC(=O)N3CCc4ccccc43)C2)n[nH]1` (stereo not given): 2.01%.
To `CN(Cc1cccc(-n2cccn2)c1)c1cc(N2CCCC2)nc(N)n1` belongs 51.6%; to `O=C(C1CN(Cc2ccsc2)Cc2ccnn2C1)N1CCCC1` (stereo not given), -6.93%.
The same measure for `Cc1ccc(N2CCCC(NCc3ccsc3)C2)nn1` (stereo not given): -7.42%; for `CN(C(=O)c1ccnn1C)[C@@H]1CCC[C@@H](Oc2ccccc2)[C@@H]1O`: -35.9%; for `Cn1ccc(CN2CCCC2c2ccc3c(c2)OCCCO3)cc1=O` (stereo not given): -4.2%.
In the case of `COc1ccc(-c2c(C)nn3c(=N)c(C#N)n[nH]c23)cc1`, the cytotoxicity at 10 µM was -8.26%.
To `Cc1nnsc1CN1C[C@H]2CC[C@@H](C1)N(Cc1ccccc1)C2` belongs 9.47%.
To `COc1cc(CNC2CCCc3c2cnn3C)cc(OC)c1` (stereo not given) belongs -6.85%; to `Cc1cc(SCC(N)=O)nc(-c2cccc(F)c2)n1`, -1.9%.
Consider `O=C([C@@H]1CCO[C@@H]2CCN(Cc3cccs3)C[C@H]21)N1CCCCO1`, for which the cytotoxicity at 10 µM is 5.77%.
The same measure for `O=C(NCCN1CCCC1)c1cc2c(s1)CCN2C(=O)c1ccccc1`: 0.559%; for `CC(C)Cc1nc(OCC(N)=O)c(C#N)c2c1CCC2`: 75.7%; for `CC(C(=O)Nc1cccc(F)c1)N(C)CCN1CCOCC1` (stereo not given): -9.19%.
To `CC(C)c1nn(C)c(N(C)C)c1CNC1CCc2cc(F)ccc21` (stereo not given) belongs 1.93%.
On to `COc1ccc2c(c1)CCCN2C(=O)NCCc1cnn(C)c1`, for which the cytotoxicity at 10 µM is -6.94%.
The same measure for `O=C(CN1CCCC1Cn1cncn1)NCC1(c2ccccc2)CC1` (stereo not given): 4.74%; for `Cc1cc(OCC(=O)NS(=O)(=O)c2cccnc2)ccc1Cl`: 0.544%.
The same measure for `CCNC(=O)CN1CCN(c2cc(C)nc(-c3ccncc3)n2)CC1`: 5.63%; for `Cc1cc(C(=O)NC(C)CC(=O)c2ccco2)[nH]n1` (stereo not given): -8.17%.
Turning to `Cc1ccc(-c2ncc(C(=O)N3CCCN4CCC[C@H]4C3)c(O)n2)cc1`, the cytotoxicity at 10 µM is -8.04%.
To `Cn1cc(NC(=O)c2cc3c(s2)CCCC3)cn1` belongs -2.17%; to `O=C(N[C@@H]1CN(C2CCCC2)C[C@@H]2CCCO[C@@H]21)c1cnccn1`, -1.58%.
To `Cc1cc(N2CCN(C(=O)[C@@H]3C[C@H]4C=C[C@@H]3C4)CC2)cc(C)n1` belongs -7.62%; to `Cc1cnc(C)c(N2CCN(CCCc3[nH]nc(C)c3C)CC2)n1`, -10%; to `Cc1ccccc1C(=O)Nc1cnn(CC(=O)NC2CCCC2)c1`, -18.4%.
The same measure for `O=C1CCCN1Cc1ncn2c1CN(S(=O)(=O)c1cccs1)CCC2`: 4.76%; for `C[C@@H](N)C(=O)N1CC2(CCNCC2)c2cc(Cl)ccc21`: -2.42%.
In the case of `CC(=O)Nc1nc(CN(C)CC2CCCN2c2cccnn2)cs1` (stereo not given), the cytotoxicity at 10 µM stood at 15.1%.
Take `COCCOc1ccc(C(=O)N2CCCC(n3cncn3)C2)cn1` (stereo not given): the cytotoxicity at 10 µM was -11.7%.
The same measure for `COc1ccc(CC(=O)N(C)C2CCN(C)C2=O)cc1F` (stereo not given): 0.0152%.
The same measure for `CCN(Cc1ccoc1)Cc1nc(COC)no1`: -0.566%; for `CCc1csc(C2CCCN(C(=O)c3cnn(CC)c3)C2)n1` (stereo not given): 4.73%.
The same measure for `CC(=O)Nc1nc(C(=O)NCc2ccc(N3CCCC3)nc2)cs1`: -2.6%; for `O=C(c1cccc(-n2cnnn2)c1)N1CCC2(CC1)OCCO2`: -126%.
On to `O=C(CCc1ccccc1)C1CCCN(C(=O)c2cncc(Cl)c2)C1` (stereo not given), for which the cytotoxicity at 10 µM is 1.72%.
On to `O=C(CC1CCN(CCc2ccccc2)CC1)NC1CCOCC1`, for which the cytotoxicity at 10 µM worked out at 3.31%.
The same measure for `Cc1ccccc1C(=O)NC[C@@H]1CCN(C(=O)CN2CCCC2)C[C@H]1O`: -39.8%; for `Cc1cc(CN2C[C@@H]3COC[C@@H](C(=O)N4CCCCO4)[C@@H]3C2)oc1C`: -72.8%.
To `Cc1ncc(C(=O)N2CCCC2(C)C(=O)N2CCOCC2)c(C)n1` (stereo not given) belongs -0.681%.
The same measure for `Cc1sc2c(C3CCCN(C(C)C)C3)nc(C)n2c1C` (stereo not given): -13.8%.
`CCc1ccc(NC(=O)CC2Cn3ncnc3NC2=O)cc1` (stereo not given): the cytotoxicity at 10 µM was 6.47%.
The same measure for `COCC1CN(Cc2cc(C)on2)Cc2cn(CC3CCCC3)nc21` (stereo not given): 6.4%; for `COc1ccnc(N2CCN(C(=O)c3ccc(Cl)o3)CC2)n1`: -19.2%; for `COCc1nc(C(=O)N2CCCC(n3ccnc3)C2)cs1` (stereo not given): -2.12%.

The values are drawn from ChEMBL document CHEMBL4513216, “Probing the Open Global Health Chemical Diversity Library for Multistage-Active Starting Points for Next-Generation Antimalarials” (ACS Infect Dis, 2020).
